How the values were obtained:
Raji [1] = assay: Inhibition of TPA-induced EBV-early antigen activation in human Raji cells assessed as EA induction at 10 molar ratio after 48 hrs relative to TPA; type: cell-based; design: scale not given: the % may be the effect or the level left; details: human gammaherpesvirus 4
Summary of the method: (§1)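 Raji cells (virus non-producer, spontaneous EA activation <0.1%) incubated 48 h at 37 °C with 4 mM n-butyric acid plus 32 pM TPA and compound in DMSO; smears stained by indirect immunofluorescence with NPC patient EBV-EA-positive serum, ≥500 cells counted; EA-positive cells expressed relative to butyrate+TPA control (100%); triplicates; IC50 as mol ratio to 32 pmol TPA.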

[2] = Cytotoxicity against human Raji cells assessed as cell viability at 100 molar ratio after 48 hrs by trypan blue staining method; type: cell-based; details: read-out: Activity
Summary of the method: (§2)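 Raji cells (EBV genome-carrying, Burkitt's lymphoma) grown in RPMI-1640 with 10% FBS; incubated 48 h at 37 °C with 4 mM n-butyric acid, 32 pM TPA and test compound in DMSO at stated compound/TPA molar ratio; viability determined by Trypan blue staining.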

Raji [3] = assay: Inhibition of TPA-induced EBV-early antigen activation in human Raji cells assessed as EA induction at 1000 molar ratio after 48 hrs relative to TPA; type: cell-based; design: scale not given: the % may be the effect or the level left; details: human gammaherpesvirus 4; summary of the method: as §1
[4] = Cytotoxicity against human Raji cells assessed as cell viability at 10 molar ratio after 48 hrs by trypan blue staining method; type: cell-based; details: read-out: Activity; summary of the method: as §2
[5] = Inhibition of TPA-induced EBV-early antigen activation in human Raji cells assessed as EA induction after 48 hrs relative to TPA; type: cell-based, human gammaherpesvirus 4; summary of the method: as §1
Raji [6] = assay: Inhibition of TPA-induced EBV-early antigen activation in human Raji cells assessed as EA induction at 100 molar ratio after 48 hrs relative to TPA; type: cell-based; design: scale not given: the % may be the effect or the level left; details: human gammaherpesvirus 4; summary of the method: as §1
Raji [7] = assay: Inhibition of TPA-induced EBV-early antigen activation in human Raji cells assessed as EA induction at 500 molar ratio after 48 hrs relative to TPA; type: cell-based; design: scale not given: the % may be the effect or the level left; details: human gammaherpesvirus 4; summary of the method: as §1
[8] = Cytotoxicity against human Raji cells assessed as cell viability at 500 molar ratio after 48 hrs by trypan blue staining method; type: cell-based; details: read-out: Activity; summary of the method: as §2
[9] = Cytotoxicity against human Raji cells assessed as cell viability at 1000 molar ratio after 48 hrs by trypan blue staining method; type: cell-based; details: read-out: Activity; summary of the method: as §2

| SMILES | Activity (Raji [1]) [%] | viability at 48 h, 100 molar ratio [2] [%] | Activity (Raji [3]) [%] | viability at 48 h, 10 molar ratio [4] [%] | IC50 [5] [molar ratio] | Activity (Raji [6]) [%] | Activity (Raji [7]) [%] | viability at 48 h, 500 molar ratio [8] [%] | viability at 48 h, 1000 molar ratio [9] [%] |
| --- | --- | --- | --- | --- | --- | --- | --- | --- | --- |
| C=C(C)[C@@H]1CC[C@]2(C(=O)O)CC[C@]3(C)[C@H](CC[C@@H]4[C@@]5(C)CC[C@H](OC(=O)CCCCCCC/C=C\C/C=C\C/C=C\CC)C(C)(C)[C@@H]5CC[C@]43C)[C@@H]12 | 97 | > 80 | 10.9 | > 80 | 445 | 77.8 | 43.3 | > 80 | 60 |
| C=C(C)[C@@H]1CC[C@]2(C(=O)O)CC[C@]3(C)[C@H](CC[C@@H]4[C@@]5(C)CC[C@H](OC(=O)CCC/C=C\C/C=C\C/C=C\C/C=C\C/C=C\CC)C(C)(C)[C@@H]5CC[C@]43C)[C@@H]12 | 100 | > 80 | 15.3 | > 80 | 523 | 80.1 | 50.4 | > 80 | 60 |
